Key:
SH-SY5Y cells [1] = experiment: MTS-based cell survival assay; design: species or system human
Cav2 VGCCs = conditions: cited from earlier work
cdk = conditions: cited from earlier work
Cav2.1 VGCC = experiment: Whole-cell perforated patch clamp of Cav2.1 current; format: cell-based
cdk2 = cdk2 (Homo sapiens, UniProt P24941); experiment: kinaseseeker kinase assay; format: binding; conditions: 2 μM
Method in brief: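 Cell-free luminescent probe-displacement binding assay in rabbit reticulocyte lysate. Compound (2 μM) or DMSO control was incubated 30 min at room temperature, then 1 h with a kinase-specific probe. Luminescence was read, and values expressed as percent kinase activity remaining.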

cdk5 = cdk5 (Homo sapiens, UniProt Q00535); experiment: kinaseseeker kinase assay; format: binding; conditions: 2 μM
Sequence of cdk5 (Q00535 whole entry, species assumed): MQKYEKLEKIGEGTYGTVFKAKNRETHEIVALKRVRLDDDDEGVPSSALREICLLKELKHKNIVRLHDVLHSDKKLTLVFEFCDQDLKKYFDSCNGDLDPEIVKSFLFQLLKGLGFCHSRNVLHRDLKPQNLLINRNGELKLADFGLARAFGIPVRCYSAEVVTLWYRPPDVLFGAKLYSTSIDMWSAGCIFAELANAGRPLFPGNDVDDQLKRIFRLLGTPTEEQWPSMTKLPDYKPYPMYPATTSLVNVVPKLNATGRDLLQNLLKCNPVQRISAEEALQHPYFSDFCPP

[2] = test system: rectifying outward current in HEK293 cells; experiment: Contaminating rectifying outward current during voltage steps in patch clamp; format: cell-based; conditions: 50 μM; mean ± SEM, n = 7; across all voltages tested
SH-SY5Y cells [3] = conditions: ref Tarr et al., 2014; cited from earlier work
[4] = ref Liang et al., 2012, Tarr et al., 2013

## CC[C@H](CO)Nc1nc(NCc2ccccc2)c2ncn(C(C)C)c2n1 [(R)-roscovitine, reference compound]
SH-SY5Y cells [1]; 24 h exposure
  Concentrations giving a significant decrease in cell survival: ≥ 10 µM

## CC[C@@H](CO)Nc1nc(NCc2ccccc2)c2ncn(C(C)C)c2n1 [(S)-roscovitine]
Cav2 VGCCs; ref Buraei and Elmslie, 2008
  Concentration needed for VGCC agonist activity: above 500 μM
  Lower affinity than (R)-roscovitine (VGCC agonist activity): 20 fold
cdk; ref De Azevedo et al., 1997
  Potency as cdk inhibitor, less than (R)-roscovitine: 2 fold

## CCCn1cnc2c(NCc3ccc(C)s3)nc(N[C@H](CC)CO)nc21 [GV-58]
Cav2.1 VGCC; 50 μM continuously present, steps to +20 mV of 1–100 msec
  Depolarization time to 50% of maximal effects on tail current integral: 2 to 4 ms
Cav2.1 VGCC; 50 μM, 20 msec steps from −100 mV
  Shift of voltage-dependence of activation curves (peak tail current): did not show any shift
Cav2.1 VGCC; 50 μM, 20 msec steps from −100 mV, ascribed to contaminating outward current
  Shift to the left of IV plots (peak current during step): ~10 mV
Cav2.1 VGCC; 50 μM, tail current at −60 mV after 200 msec step to +60 mV
  Tail current decay (slow deactivation) time constant: 9.16 ± 0.706 ms
cdk2
  Reduction of cdk2 activity: 0–15%
cdk5
  Reduction of cdk5 activity: 10–20%
SH-SY5Y cells [1]; 50 μM, 24 h
  Effect on cell survival at 50 μM: no significant effects on cell survival
SH-SY5Y cells [1]; 24 h exposure, 0.1–100 μM, normalized to vehicle
  Effect on cell survival: little or no effect on cell survival, even up to 100 μM
[2]
  Increase in rectifying current amplitude: 70 ± 10%
SH-SY5Y cells [3]
  Decrease in cell survival at 100 μM: 8%
Cav2 VGCCs; [4]
  Higher potency and efficacy for Cav2 VGCCs than (R)-roscovitine: 4 fold
cdk; [4]
  Reduction in cdk activity versus the parent molecule (R)-roscovitine: greater than 20 fold

Source: paper PMC5820137 (Neuropharmacology, 2017)
